# Laboratory results: PubChem BioAssay AID588627 (Johns Hopkins Ion Channel Center, 2011)
# Out of some 310,000 compounds screened, about 1,400 (0.45%) were called active.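 The calls were made as follows: active = calcium response B-score plate-corrected fluorescence ratio at least 3 library SD, with starting fluorescence B-score inside 5 SD; inactive = the rest.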 Only a selection was taken, and actives are over-represented in it overall.
# Target: Mas-related G-protein coupled receptor member X1 (Homo sapiens) (UniProt Q96LB2)
# Test: MrgX1 activation via calcium signaling – HEK293 cells, Fluo-4 calcium flux, primary screen (AID 588627);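 as to B-score: B-score of the peak-minus-trough calcium fluorescence change over baseline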
# Conditions: Fluo-4 calcium fluorescence, agonist mode, at 10 µM; hits give high values
# Outline: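 System – MrgX1-expressing HEK293 cells · Incubation – cells plated overnight, dye loaded 0.5 h 37 °C, 0.5 h room temperature · Technique – kinetic Fluo-4 NW fluorescence of intracellular calcium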
# Chain of Mas-related G-protein coupled receptor member X1 (Homo sapiens) (Q96LB2 whole entry, looked up): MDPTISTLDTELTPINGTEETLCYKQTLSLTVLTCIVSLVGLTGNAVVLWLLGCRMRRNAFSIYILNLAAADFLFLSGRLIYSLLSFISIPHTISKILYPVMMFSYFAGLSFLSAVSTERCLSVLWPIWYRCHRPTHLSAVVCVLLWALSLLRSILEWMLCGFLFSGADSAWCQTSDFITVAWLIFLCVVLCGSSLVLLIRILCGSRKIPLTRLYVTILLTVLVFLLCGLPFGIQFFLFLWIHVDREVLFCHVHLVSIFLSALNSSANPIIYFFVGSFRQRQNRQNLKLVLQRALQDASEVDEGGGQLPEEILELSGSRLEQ
row,SMILES,B-score
1,Cc1ccc(NS(=O)(=O)c2cc3c(cc2C)NC(=O)CO3)cc1,inactive
2,CCOC(=O)C1CCN(C(=O)C2(NC(=O)Nc3cccc(F)c3)CCCCC2)CC1,inactive
3,Cn1c(Cn2nnc3ccccc32)nnc1SCC(=O)c1ccccc1F,inactive
4,COc1ccc(OC)c(C(=O)c2coc3ccc(OC)cc23)c1,inactive
5,COc1ccc(Cl)cc1C(=O)NNC(=S)NC1CCCC1,inactive
6,Cc1cc(C)cc(C(=O)NC(=S)Nc2ccc3[nH]c(=O)[nH]c3c2)c1,inactive
7,COc1ccc2c(c1)O/C(=C\c1ccccc1O)C2=O,inactive
8,Cc1ccc(C(=O)C[n+]2cc(-c3ccccc3)n3c2CCCCC3)cc1,inactive
9,NC(N)=N/N=C/c1ccc(Cl)c([N+](=O)[O-])c1,28.4 (active)
10,O=[N+]([O-])c1ccc2c(c1)C(O)n1nc(-c3ccccc3)nc1S2 (centres undefined),inactive
11,Cc1c(C)c2c(OCC(=O)N[C@@H](C(=O)O)c3ccccc3)cc3c(c2oc1=O)CCC(C)(C)O3,43.9 (active)
12,CCc1noc(C)c1C(=O)NNC(=O)c1ccc(F)cc1,inactive
13,CCCCn1c(N)c(N(CC(C)C)C(=O)CSc2ccc([N+](=O)[O-])cc2)c(=O)[nH]c1=O,inactive
14,COc1ccc(N(CC(=O)N2CCCCCC2)S(=O)(=O)c2ccccc2)cc1,inactive
15,Cc1ccc(NS(=O)(=O)c2cccs2)cc1S(=O)(=O)N1CCCCCC1,inactive
16,COCOc1cc(O)c(C(=O)/C=C/c2ccc(OCOC)c(OCOC)c2)c(OCOC)c1,inactive
17,Cc1nn(CCCC(=O)NCc2ccccc2Cl)c(=O)c2nccn12,inactive
18,COc1ccc(N2CC(C)Cn3c2nc2c3c(=O)n(Cc3ccccc3F)c(=O)n2C)c(OC)c1 (centres undefined),inactive
19,O=C(Nc1ccccc1)c1nnsc1S(=O)(=O)c1ccc(Cl)cc1,33.9 (active)
20,COC(=O)c1ccc(COC(=O)C2CCN(S(=O)(=O)c3c(Cl)cccc3Cl)CC2)o1,28.7 (active)
21,CCCc1nc2c(c(=O)c3ccccc3n2C)c(=O)n1C1CCCCCC1,63 (active)
22,CC(C)CN(Cc1c(O)ccc2c(=O)c(-c3ccccc3)coc12)CC(C)C,inactive
23,CC(=O)N1c2ccccc2N(Cc2ccc([N+](=O)[O-])cc2)C(=O)C1(C)C,inactive

row,SMILES,B-score
1,O=C(Nc1nnc(-c2ccccc2)o1)c1cc(-c2cccs2)nc2ccccc12,26.9 (active)
2,COc1ccc(C(=O)NC(=S)NNC(=O)CCc2ccccc2)cc1,107 (active)
3,CC(=O)c1ccc(N=C2SCCCN2C(=O)C2CCCCC2)cc1,inactive
4,COc1ccc(C(=O)NNC(=S)NC(=O)c2ccccc2)cc1,113 (active)
5,COc1ccccc1N(CC(=O)N1CCCCC1)S(=O)(=O)c1ccccc1,50 (active)
6,NC(=O)C1CCN(C(=O)CC2C(=O)NCCN2Cc2cccc(Oc3ccccc3)c2)CC1 (centres undefined),inactive
7,COc1ccccc1CCNS(=O)(=O)c1cn(C)nc1C,inactive
8,Cc1cccc(-c2nc(Nc3ccc(O)cc3)c3ccccc3n2)c1,inactive
9,Cc1ccc(-n2cc(CN(C)Cc3nccn3C)c(-c3cccc(C)c3)n2)cc1,inactive
10,CN(CCOc1ccc(Br)cc1)CC(=O)Nc1cccc(S(=O)(=O)NC2=NCCC2)c1,inactive
11,COc1ccc(-c2cc(C(=O)NC(Cc3c[nH]c4ccccc34)C(=O)O)c(C)o2)cc1OC (centres undefined),inactive
12,Cc1c(C(=O)Nc2ccccc2)sc2nc3n(c(=O)c12)CCCCC3,inactive
13,O=C1C(=O)N(c2ccccc2)c2ccccc21,29.6 (active)
14,CN(Cc1nc2ccccc2c(=O)[nH]1)Cc1cc(=O)oc2ccc3ccccc3c12,inactive
15,O=C(Nc1ccc(Cl)cc1)C1c2cccc[n+]2CC(=O)N1Cc1ccc2c(c1)OCO2 (centres undefined),inactive
16,CC1CCCCC1NC(=O)CN1CCC(O)(c2ccc3c(c2)OCO3)CC1 (centres undefined),inactive
17,O=C(Nc1cccc(Cl)c1)Nc1ccccc1NS(=O)(=O)c1cccs1,inactive
18,COC(=O)C1=C(C(=O)c2ccc(C)cc2)C(c2ccccc2)n2nnnc2N1 (centres undefined),inactive
19,CCNc1nc(NC(C)C)nc(OCCOC(=O)c2ccccc2)n1,inactive
20,COC(=O)C1=C(C(=O)OC)C(c2cc([N+](=O)[O-])ccc2O)c2sc(=O)[nH]c2S1 (centres undefined),inactive
21,O=C1Cc2ccccc2Sc2ccc(Cl)cc21,28.3 (active)
22,O=C(COC(=O)/C=C/c1cccc(Cl)c1)NCCc1ccccc1,inactive
23,Cn1c(=O)c2cc(S(=O)(=O)NCCC(=O)Nc3ccc(F)cc3F)ccc2n(C)c1=O,inactive

row,SMILES,B-score
1,O=C(Cc1ccc(Cl)c(Cl)c1)Nc1ccc(SC(F)F)cc1,inactive
2,O=C(NCc1cccnc1)c1cnc2ccccc2n1,inactive
3,CCOC(=O)/C(=N\Nc1ccccc1[N+](=O)[O-])c1csc(Nc2ccccc2)n1,inactive
4,COc1ccc(Nc2ncc(C(=O)N3CCN(c4ccccc4OC)CC3)c3ccccc23)cc1,inactive
5,CN(C)Cc1ccc(F)cc1Sc1cc(Cl)ccc1Cl,inactive
6,O=C(Nc1cccc(F)c1)c1coc(=O)c(Br)c1,inactive
7,COCCNC(=O)C1CCN(C(=O)C2CC(=O)N(c3ccc(C)cc3)C2)CC1 (centres undefined),inactive
8,CN(C(=O)CN(CCO)CC(=O)N(C)C(C)(C)Cc1ccccc1)C(C)(C)Cc1ccccc1,44.7 (active)
9,CN1CCN(C(=O)c2ccc(NS(=O)(=O)c3ccccc3)cc2)CC1,inactive
10,COc1cc(NC(=O)C2=C(C)OCCS2)c(Cl)cc1C(=O)NCCN1CCN(C)CC1,inactive
11,O=C(CN1C(=O)NC2(CCCCC2)C1=O)NCCc1c[nH]c2ccccc12,inactive
12,COCCCNC(=O)CN1C(=O)CSc2ccc(S(=O)(=O)N3CCOCC3)cc21,inactive
13,CCC(C)c1ccc(O)c(/C=N/O)c1 (centres undefined),inactive
14,CCNc1nc(-c2cc3ccccc3o2)cs1,inactive
15,CC(=O)NCC(O)c1ccc([N+](=O)[O-])cc1 (centres undefined),inactive
16,COc1cc(/C=C(\C#N)c2nc3ccccc3[nH]2)ccc1O,58.8 (active)
17,CCN(C(=O)CN1C(=O)/C(=C/c2ccc(F)cc2)SC1=S)C1CCS(=O)(=O)C1 (centres undefined),inactive
18,COc1ccc(Cl)cc1C(=O)NNC(=S)NC(=O)/C=C/c1ccco1,51.7 (active)
19,COc1ccc(OC)c(NC(=O)c2ccc3c(c2)C(=O)N(c2ccc(OC(C)=O)cc2)C3=O)c1,inactive
20,COc1ccc(/C=C(\NC(=O)c2ccccc2)C(=O)NCCN2CCOCC2)cc1OC,inactive
21,C/C=C/c1ccc(OCC(=O)OCC(=O)Nc2c(C)nn(-c3ccccc3)c2C)c(OC)c1,inactive
22,Cc1ccc2nc(/C(C#N)=C\c3ccc(OC(=O)c4cccs4)cc3)[nH]c2c1,inactive
23,CCN(CC)C(=O)C1CCC(C)(C(=O)O)C1(C)C (centres undefined),inactive
